Laboratory results: ChEMBL document CHEMBL1124459, “Activity of aromatic substituted phenylpiperazines lacking affinity for dopamine binding sites in a preclinical test of antipsychotic efficacy” (J Med Chem, 1989)

Tests used:
[1] = target: Serotonin 2 (5-HT2) receptor (Rattus norvegicus, UniProt P30994+P08909+P14842); test: Binding affinity at rat 5-hydroxytryptamine 2 receptor by [3H]ketanserin displacement.; assay type: protein assay
[2] = target: 5-hydroxytryptamine receptor 1B (Rattus norvegicus, UniProt P28564); test: Binding affinity at rat 5-hydroxytryptamine 1B receptor by [3H]5-HT displacement.
D(1A) dopamine receptor = D(1A) dopamine receptor (Rattus norvegicus, UniProt P18901); test: Binding affinity at rat Dopamine receptor D1 by [3H]SCH-23390 displacement.
How it was run: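 Rat striatal tissue suspended in 20 mM NaHepes without sucrose, at 250 volumes of the tissue weight. Labelled with [3H]SCH-23390 added as a 3 nM solution. Nonspecific binding set with unlabelled SCH-23390 added as a 30 μM solution. Incubated 20 min. Run in duplicate, with one to five concentration–response curves per compound.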

Rattus norvegicus [3] = test: Effective dose in blocking conditioned avoidance responding (CAR) in the rat when administered intraperitoneally; assay type: functional; conditions: ip
How it was run: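 Rats trained on a discrete-trial single-lever conditioned avoidance task, dosed ip and tested at the time of peak effect. Each dose was given to 6–12 rats. CAR reduction and loss of escape responding were recorded.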

[4] = target: T1, Serotonin 1 (5-HT1) receptor (Rattus norvegicus, UniProt P28564+P30940+P19327+P28565); test: Inhibition of [3H]5-HT radioligand binding against 5-hydroxytryptamine 1 receptor; assay type: protein assay
Rattus norvegicus [5] = species: Rattus norvegicus; test: The percent loss of escape responding was determined for the estimated effective dose 50 values for CAR block; assay type: functional
[6] = target: T2, Adrenergic receptor alpha-1 (Rattus norvegicus, UniProt P15823+P23944+P43140); test: Binding affinity against rat Alpha-1 adrenergic receptor.; assay type: protein assay
T2 sequence (P15823 whole entry): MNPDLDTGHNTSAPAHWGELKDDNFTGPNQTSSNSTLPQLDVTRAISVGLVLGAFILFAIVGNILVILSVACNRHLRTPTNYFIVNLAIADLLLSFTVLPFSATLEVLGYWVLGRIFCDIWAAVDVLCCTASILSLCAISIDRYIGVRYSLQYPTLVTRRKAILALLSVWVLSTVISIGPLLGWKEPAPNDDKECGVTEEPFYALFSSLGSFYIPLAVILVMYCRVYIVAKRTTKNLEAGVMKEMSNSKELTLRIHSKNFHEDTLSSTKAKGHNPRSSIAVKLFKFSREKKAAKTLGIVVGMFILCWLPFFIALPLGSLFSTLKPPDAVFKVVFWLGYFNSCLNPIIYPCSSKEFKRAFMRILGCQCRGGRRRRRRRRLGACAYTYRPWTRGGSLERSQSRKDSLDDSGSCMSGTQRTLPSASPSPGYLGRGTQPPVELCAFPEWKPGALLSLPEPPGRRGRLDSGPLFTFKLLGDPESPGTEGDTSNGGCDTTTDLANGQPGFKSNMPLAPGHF
T2 sequence (P23944 whole entry): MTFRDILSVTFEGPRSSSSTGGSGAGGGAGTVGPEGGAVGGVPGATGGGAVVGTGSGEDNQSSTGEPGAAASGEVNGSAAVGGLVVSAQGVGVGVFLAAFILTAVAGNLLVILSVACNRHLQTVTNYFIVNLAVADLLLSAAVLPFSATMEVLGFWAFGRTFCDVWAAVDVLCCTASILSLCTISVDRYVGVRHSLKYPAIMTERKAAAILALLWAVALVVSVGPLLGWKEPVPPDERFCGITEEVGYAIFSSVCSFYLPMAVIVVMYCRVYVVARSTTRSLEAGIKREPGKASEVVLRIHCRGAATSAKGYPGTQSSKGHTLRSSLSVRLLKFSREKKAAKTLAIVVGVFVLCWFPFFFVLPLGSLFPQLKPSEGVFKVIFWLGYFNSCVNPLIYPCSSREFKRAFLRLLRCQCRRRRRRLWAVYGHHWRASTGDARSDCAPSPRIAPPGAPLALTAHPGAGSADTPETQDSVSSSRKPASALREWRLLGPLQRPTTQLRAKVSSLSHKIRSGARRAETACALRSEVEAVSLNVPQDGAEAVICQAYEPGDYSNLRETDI
T2 sequence (P43140 whole entry): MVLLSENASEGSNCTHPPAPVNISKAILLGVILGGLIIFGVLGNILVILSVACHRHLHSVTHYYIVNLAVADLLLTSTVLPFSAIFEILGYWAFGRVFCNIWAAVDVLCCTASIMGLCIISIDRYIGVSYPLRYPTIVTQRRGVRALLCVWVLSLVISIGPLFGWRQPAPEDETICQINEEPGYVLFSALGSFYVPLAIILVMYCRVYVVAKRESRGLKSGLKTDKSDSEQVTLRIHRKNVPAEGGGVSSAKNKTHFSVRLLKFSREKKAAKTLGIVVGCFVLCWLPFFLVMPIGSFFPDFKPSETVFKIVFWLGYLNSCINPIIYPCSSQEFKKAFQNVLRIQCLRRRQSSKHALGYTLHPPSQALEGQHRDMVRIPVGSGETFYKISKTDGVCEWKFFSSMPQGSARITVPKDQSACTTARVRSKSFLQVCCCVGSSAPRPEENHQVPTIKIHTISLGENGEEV

[7] = target: T3, 5-hydroxytryptamine receptor 1A (Rattus norvegicus, UniProt P19327)
T3 sequence (P19327 whole entry): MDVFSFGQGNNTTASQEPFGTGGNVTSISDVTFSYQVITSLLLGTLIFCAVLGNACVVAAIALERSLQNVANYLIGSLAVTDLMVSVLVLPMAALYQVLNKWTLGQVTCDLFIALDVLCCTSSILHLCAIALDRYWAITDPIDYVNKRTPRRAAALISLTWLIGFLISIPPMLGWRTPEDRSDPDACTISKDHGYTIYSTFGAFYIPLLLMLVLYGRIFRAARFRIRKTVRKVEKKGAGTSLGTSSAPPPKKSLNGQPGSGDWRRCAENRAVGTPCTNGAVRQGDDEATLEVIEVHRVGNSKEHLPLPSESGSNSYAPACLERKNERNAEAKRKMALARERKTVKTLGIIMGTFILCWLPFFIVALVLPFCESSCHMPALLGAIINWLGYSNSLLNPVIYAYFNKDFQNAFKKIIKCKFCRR

D(2) dopamine receptor = D(2) dopamine receptor (Rattus norvegicus, UniProt P61169); test: Binding affinity against rat Dopamine receptor D2.
[8] = target: T1, Serotonin 1 (5-HT1) receptor; test: Binding affinity determined in radioreceptor binding assay by using [3H]5-HT radioligand against 5-hydroxytryptamine 1 receptor; assay type: protein assay

D(1A) dopamine receptor, sequence (P18901 whole entry): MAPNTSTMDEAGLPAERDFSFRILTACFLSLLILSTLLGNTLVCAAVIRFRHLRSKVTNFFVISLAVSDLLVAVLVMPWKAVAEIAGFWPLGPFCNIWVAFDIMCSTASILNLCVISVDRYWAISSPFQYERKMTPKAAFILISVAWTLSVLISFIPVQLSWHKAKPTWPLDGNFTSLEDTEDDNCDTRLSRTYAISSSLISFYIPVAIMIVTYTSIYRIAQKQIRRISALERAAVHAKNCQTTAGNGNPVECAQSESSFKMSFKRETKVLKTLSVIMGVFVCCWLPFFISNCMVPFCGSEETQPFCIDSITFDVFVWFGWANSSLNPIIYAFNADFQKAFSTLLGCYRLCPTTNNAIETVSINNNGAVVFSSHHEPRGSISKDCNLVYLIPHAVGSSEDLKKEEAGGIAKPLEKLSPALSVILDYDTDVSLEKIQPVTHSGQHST
5-hydroxytryptamine receptor 1B, sequence (P28564 whole entry): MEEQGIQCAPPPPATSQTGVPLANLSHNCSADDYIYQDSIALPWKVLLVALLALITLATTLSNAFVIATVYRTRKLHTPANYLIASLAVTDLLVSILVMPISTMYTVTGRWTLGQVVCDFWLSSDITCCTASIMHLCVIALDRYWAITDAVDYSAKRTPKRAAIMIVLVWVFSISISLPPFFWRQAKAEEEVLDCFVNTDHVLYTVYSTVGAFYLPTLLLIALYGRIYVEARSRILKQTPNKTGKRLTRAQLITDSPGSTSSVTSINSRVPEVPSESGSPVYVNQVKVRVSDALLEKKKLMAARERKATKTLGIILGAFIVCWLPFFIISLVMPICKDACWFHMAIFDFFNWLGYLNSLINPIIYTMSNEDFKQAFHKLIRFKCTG
D(2) dopamine receptor, sequence (P61169 whole entry): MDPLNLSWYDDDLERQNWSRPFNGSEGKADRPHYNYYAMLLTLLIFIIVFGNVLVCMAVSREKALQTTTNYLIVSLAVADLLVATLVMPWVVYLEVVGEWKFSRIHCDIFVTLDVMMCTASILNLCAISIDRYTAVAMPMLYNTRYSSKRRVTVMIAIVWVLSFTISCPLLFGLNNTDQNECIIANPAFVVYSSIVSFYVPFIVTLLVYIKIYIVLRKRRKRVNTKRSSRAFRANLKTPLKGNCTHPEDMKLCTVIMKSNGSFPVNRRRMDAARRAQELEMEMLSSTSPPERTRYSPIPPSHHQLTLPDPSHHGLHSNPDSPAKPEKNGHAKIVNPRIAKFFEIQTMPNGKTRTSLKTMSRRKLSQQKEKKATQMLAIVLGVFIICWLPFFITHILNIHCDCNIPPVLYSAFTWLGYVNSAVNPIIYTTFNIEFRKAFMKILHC

Compound	Ki [1] [nM]	Ki [2] [nM]	Ki (D(1A) dopamine receptor) [nM]	ED50 (Rattus norvegicus [3]) [mg/kg]	Ki [4] [nM]	Loss (Rattus norvegicus [5]) [%]	Ki [6] [nM]	Ki [7] [nM]	Ki (D(2) dopamine receptor) [nM]	Ki [8] [nM]
COc1ccccc1N1CCNCC1	> 1000	17.3	> 1000	5.6	29	1.8	510	9.5		
CCCCOc1ccccc1N1CCNCC1	277	4	> 1000	11.2	19.3	0.2	139	11.1	244	
Clc1cccc(N2CCNCC2)c1 [CHLOROPHENYLPIPERAZINE]	40	4.4	> 1000	2.4	25	1.5	236	23	> 1000	
CCCc1ccccc1N1CCNCC1	232	15.9	> 1000	> 15			117	19.4	379	34.9
CSc1ccc2c(c1)N(CCC1CCCCN1C)c1ccccc1S2 (centres undefined) [THIORIDAZINE]				9.7		7.3				
CN(C)CCCN1c2ccccc2Sc2ccc(Cl)cc21 [CHLORPROMAZINE]				1.8		0.2				
CCCCc1ccccc1N1CCNCC1	204	8.4	> 1000	> 15			31.8	19.1	841	64.8
COC(=O)[C@H]1[C@@H](OC(=O)c2ccccc2)C[C@@H]2CC[C@H]1N2C [COCAINE]				10						
CN1[C@@H]2CC[C@H]1C[C@@H](OC(=O)C(CO)c1ccccc1)C2 (some centres undefined) [ATROPINE]				3						
CN1CCN(CCCN2c3ccccc3Sc3ccc(C(F)(F)F)cc32)CC1 [TRIFLUOPERAZINE]				0.52		1.2				
CCCN(CCC)C1CCc2cccc(O)c2C1 (centres undefined) [8-OH-DPAT]				0.5						
c1ccc(C2(N3CCCCC3)CCCCC2)cc1 [PHENCYCLIDINE]				1						
Fc1cccc(N2CCNCC2)c1	> 1000	30.8	> 1000	3.2	86.5		670	114	> 1000	
CNCCCN1c2ccccc2CCc2ccccc21 [DESIPRAMINE]				20						
O=[N+]([O-])c1cccc(N2CCNCC2)c1	419	33.6	> 1000	5.6	250	4.3	> 1000	~322	> 1000	
CN1C(=O)CN=C(c2ccccc2)c2cc(Cl)ccc21 [DIAZEPAM]				10						
CC(C)Oc1ccccc1N1CCNCC1	235	6.9	> 1000	4.8	19	0.4	84	7.6	64	
CN1CCN(C2=Nc3cc(Cl)ccc3Nc3ccccc32)CC1 [CLOZAPINE]						12.6				
CCN(CC)C(=O)[C@@H]1C=C2c3cccc4[nH]cc(c34)C[C@H]2N(C)C1 [LYSERGIDE]				0.32						
O=C(CCCN1CCC(O)(c2ccc(Cl)cc2)CC1)c1ccc(F)cc1 [HALOPERIDOL]						1.7				
Fc1ccccc1N1CCNCC1	> 1000	28.9	> 1000	5.1	57.9	1.6	373	43	> 1000	
CCOc1ccccc1N1CCNCC1	774	13.8	> 1000	3.4	42.6	~1	70	9.1	144	
c1ccc(N2CCNCC2)cc1 [PHENYLPIPERAZINE]	668	63.3	> 1000	2.7	149	6	794	149	> 1000	
N#Cc1ccccc1N1CCNCC1	> 1000	21.8	> 1000	5.7	26.1	4.3	214	25.5	> 1000	
